ChEMBL document CHEMBL1140094, “Novel microtubule-interacting phenoxy pyridine and phenyl sulfanyl pyridine analogues for cancer therapy” (J Med Chem, 2008)
Blank lines part the entries; values can stand above or below the molecule they belong to. Calls of active or inactive are those of the source. No cut-off for these calls is given here.

Experiments:
PANC-1 [1] = assay: Growth inhibition of human Panc1 cells at 1 uM after 96 hrs by MTT assay relative to control; type: functional; details: PANC-1, 96 h, values are per cent of control
Outline: (§1)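 MTT initial screen of Panc1 and HS766T human pancreatic cancer cells at 1 and 10 μM; growth expressed as percent of untreated control with SD.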

PANC-1 [2] = assay: Growth inhibition of human Panc1 cells at 10 uM after 96 hrs by MTT assay relative to control; type: functional; details: PANC-1, 96 h, values are per cent of control; outline: as §1
[3] = Growth inhibition of human HS766T cells at 1 uM after 96 hrs by MTT assay relative to control; type: functional; details: Hs 766, 96 h, values are per cent of control; outline: as §1
[4] = Growth inhibition of human HS766T cells at 10 uM after 96 hrs by MTT assay relative to control; type: functional; details: Hs 766, 96 h, values are per cent of control; outline: as §1
PANC-1 [5] = assay: Growth inhibition of human Panc1 cells after 96 hrs by MTT assay relative to control; type: functional, cell-based; details: PANC-1, 96 h
[6] = Growth inhibition of human HS766T cells after 96 hrs by MTT assay relative to control; type: functional, cell-based; details: Hs 766, 96 h
MCF7 [7] = assay: Cell cycle arrest in human MCF7 cells assessed as accumulation at G2/M phase at 5 uM after 15 hrs by propidium iodide staining; type: functional
Outline: (§2)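 MCF7 breast cancer cells treated 15 h at 5 μM; colcemid 0.1 μg/mL (about 0.25 μM) as positive control. Cells harvested and fixed, DNA labeled with propidium iodide, mitotic cells labeled with monoclonal MPM2 (phospho-epitopes at mitosis onset); flow cytometry. PI scans gated M1 G1, M3 S, M2 G2/M; mitotic fold increase versus untreated.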

MCF7 [8] = assay: Cell cycle arrest in human MCF7 cells assessed as accumulation at G2/M phase at 5 uM after 15 hrs by MPM2 antibody labeling; type: functional; outline: as §2
[9] = Inhibition of tubulin polymerization assessed as effect on maximum propogation rate
MCF7 [10] = assay: Induction of microtubule disassembly in human MCF7 cells assessed as prometaphase cell cycle arrest at 5 uM after 15 hrs by immunofluorescence staining; type: functional, cell-based
Outline: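 MCF7 cells exposed 15 h to 5 μM compound, colcemid 0.25 μM as positive control, untreated controls. Anti-α-tubulin primary with Alexa-568 secondary, DNA counterstained with DAPI; immunofluorescence microscopy scoring microtubule loss, mitotic stage (prometaphase arrest) and micronuclei in interphase cells.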

[11] = Inhibition of tubulin polymerization
[12] = Inhibition of tubulin polymerization at 4 to 5 uM relative to control
Outline: (§3)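 Turbidity-monitored tubulin assembly; extent of assembly at 20 min compared with no-compound control.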

[13] = Inhibition of tubulin polymerization relative to control; details: values are per cent of control; outline: as §3
SK-OV-3 = assay: Cytotoxicity against paclitaxel-resistant human SKOV3 cells after 7 days by MTT assay; type: functional, cell-based

Compound: O=C(NC(=O)c1ccccc1Cl)Nc1ccc(Sc2cccc(C(=O)NCc3ccccc3)c2)cc1
viability, % of control at 1 µM (PANC-1 [1]): 86% | viability, % of control at 10 µM (PANC-1 [2]): 66% | viability, % of control at 1 µM [3]: 95% | viability, % of control at 10 µM [4]: 74%

Compound: COc1ccc(C(=O)NC(=O)Nc2ccc(Sc3cccc(C(=O)NCc4ccccc4)c3)cc2)c(Cl)c1OC
viability, % of control at 1 µM (PANC-1 [1]): 89% | viability, % of control at 10 µM (PANC-1 [2]): 51% | viability, % of control at 1 µM [3]: 97% | viability, % of control at 10 µM [4]: 75%

IC50 (PANC-1 [5]): 800 nM | IC50 [9]: 4000 nM
Compound: C=CCNC(=O)c1cccc(Oc2ccc(NC(=O)NC(=O)c3ccccc3Cl)cc2)c1
viability, % of control at 1 µM (PANC-1 [1]): 47% | viability, % of control at 10 µM (PANC-1 [2]): 38% | IC50 [6]: 150 nM | viability, % of control at 1 µM [3]: 36% | viability, % of control at 10 µM [4]: 23% | Activity (MCF7 [7]): 67.49% | Activity (MCF7 [8]): 38.29% | Activity (MCF7 [10]): Active

Compound: C=CCNC(=O)c1cccc(Sc2ccc(NC(=O)NC(=O)c3cc(OC)cc(OC)c3)cc2)c1
viability, % of control at 1 µM (PANC-1 [1]): 62% | viability, % of control at 10 µM (PANC-1 [2]): 41% | viability, % of control at 1 µM [3]: 105% | viability, % of control at 10 µM [4]: 87%

Compound: CNC(=O)c1cccc(Sc2ccc(NC(=O)NC(=O)c3ccccc3[N+](=O)[O-])cc2)c1
viability, % of control at 1 µM (PANC-1 [1]): 60% | viability, % of control at 10 µM (PANC-1 [2]): 38% | viability, % of control at 1 µM [3]: 63% | viability, % of control at 10 µM [4]: 23%

Compound: C=CCNC(=O)c1cccc(Oc2ccc(NC(=O)NC(=O)c3ccccc3)cc2)c1
viability, % of control at 1 µM (PANC-1 [1]): 66% | viability, % of control at 10 µM (PANC-1 [2]): 51% | viability, % of control at 1 µM [3]: 76% | viability, % of control at 10 µM [4]: 70%

Compound: C=CCNC(=O)c1cccc(Oc2ccc(NC(=O)NC(=O)c3ccc(OC)c(OC)c3Cl)cc2)c1
viability, % of control at 1 µM (PANC-1 [1]): 61% | viability, % of control at 10 µM (PANC-1 [2]): 53% | viability, % of control at 1 µM [3]: 67% | viability, % of control at 10 µM [4]: 50%

Compound: CCCCCCCCCCNC(=O)c1cccc(Sc2ccc(NC(=O)NC(=O)c3ccc(OC)c(OC)c3Cl)cc2)c1
viability, % of control at 1 µM (PANC-1 [1]): 63% | viability, % of control at 10 µM (PANC-1 [2]): 51% | viability, % of control at 1 µM [3]: 79% | viability, % of control at 10 µM [4]: 62%

Compound: C=CCNC(=O)c1cccc(Oc2ccc(NC(=O)NC(=O)c3ccccc3[N+](=O)[O-])cc2)c1
viability, % of control at 1 µM (PANC-1 [1]): 76% | viability, % of control at 10 µM (PANC-1 [2]): 55% | viability, % of control at 1 µM [3]: 55% | viability, % of control at 10 µM [4]: 30%

Compound: CCCCCCCCCCNC(=O)c1cccc(Sc2ccc(NC(=O)NC(=O)c3cc(OC)cc(OC)c3)cc2)c1
viability, % of control at 1 µM (PANC-1 [1]): 74% | viability, % of control at 10 µM (PANC-1 [2]): 58% | viability, % of control at 1 µM [3]: 77% | viability, % of control at 10 µM [4]: 66%

Compound: CNC(=O)c1cccc(Sc2ccc(NC(=O)NC(=O)c3cc(OC)cc(OC)c3Cl)cc2)c1
viability, % of control at 1 µM (PANC-1 [1]): 77% | viability, % of control at 10 µM (PANC-1 [2]): 52% | viability, % of control at 1 µM [3]: 54% | viability, % of control at 10 µM [4]: 31%

Compound: O=C(NC(=O)c1ccccc1)Nc1ccc(Sc2cccc(C(=O)NCc3ccccc3)c2)cc1
viability, % of control at 1 µM (PANC-1 [1]): 67% | viability, % of control at 10 µM (PANC-1 [2]): 53% | viability, % of control at 1 µM [3]: 79% | viability, % of control at 10 µM [4]: 73%

Compound: COc1cc2c(c(OC)c1OC)-c1ccc(OC)c(=O)cc1[C@@H](NC(C)=O)CC2 [COLCHICINE]
IC50 [11]: 2200 nM

Compound: C=CCNC(=O)c1cccc(Oc2ccc(NC(=S)NC(=O)c3ccccc3)cc2)c1
viability, % of control at 1 µM (PANC-1 [1]): 97% | viability, % of control at 10 µM (PANC-1 [2]): 68% | viability, % of control at 1 µM [3]: 88% | viability, % of control at 10 µM [4]: 73%

Compound: CNC(=O)c1cccc(Sc2ccc(NC(=O)NC(=O)c3ccccc3)cc2)c1
viability, % of control at 1 µM (PANC-1 [1]): 65% | viability, % of control at 10 µM (PANC-1 [2]): 41% | viability, % of control at 1 µM [3]: 77% | viability, % of control at 10 µM [4]: 26%

Compound: C=CCNC(=O)c1cccc(Sc2ccc(NC(=O)NC(=O)c3ccccc3Cl)cc2)c1
viability, % of control at 1 µM (PANC-1 [1]): 69% | viability, % of control at 10 µM (PANC-1 [2]): 46% | viability, % of control at 1 µM [3]: 109% | viability, % of control at 10 µM [4]: 36%

Compound: CCCCCCCCCCNC(=O)c1cccc(S(=O)(=O)c2ccc(NC(=O)NC(=O)c3cc(OC)cc(OC)c3)cc2)c1
viability, % of control at 1 µM (PANC-1 [1]): 48% | viability, % of control at 10 µM (PANC-1 [2]): 43% | viability, % of control at 1 µM [3]: 71% | viability, % of control at 10 µM [4]: 56%

Compound: C=CCNC(=O)c1cccc(Oc2ccc(NC(=O)NC(=O)c3cc(OC)cc(OC)c3)cc2)c1
viability, % of control at 1 µM (PANC-1 [1]): 58% | viability, % of control at 10 µM (PANC-1 [2]): 68% | viability, % of control at 1 µM [3]: 107% | viability, % of control at 10 µM [4]: 64%

Compound: C=CCNC(=O)c1cccc(Sc2ccc(NC(=O)NC(=O)c3ccccc3[N+](=O)[O-])cc2)c1
viability, % of control at 1 µM (PANC-1 [1]): 70% | viability, % of control at 10 µM (PANC-1 [2]): 44% | viability, % of control at 1 µM [3]: 50% | viability, % of control at 10 µM [4]: 27%

Compound: C=CCNC(=O)c1cccc(Sc2ccc(NC(=O)NC(=O)c3ccc(OC)c(OC)c3Cl)cc2)c1
viability, % of control at 1 µM (PANC-1 [1]): 88% | viability, % of control at 10 µM (PANC-1 [2]): 44% | viability, % of control at 1 µM [3]: 101% | viability, % of control at 10 µM [4]: 23%

IC50 (PANC-1 [5]): 700 nM | inhibition [12]: 50% | residual activity [13]: 40% | IC50 [9]: 1700 nM
Compound: CNC(=O)c1cccc(Sc2ccc(NC(=O)NC(=O)c3ccc(OC)c(OC)c3Cl)cc2)c1
viability, % of control at 1 µM (PANC-1 [1]): 35% | viability, % of control at 10 µM (PANC-1 [2]): 33% | IC50 [6]: 500 nM | viability, % of control at 1 µM [3]: 30% | viability, % of control at 10 µM [4]: 21% | Activity (MCF7 [7]): 75.71% | Activity (MCF7 [8]): 47.23% | Activity (MCF7 [10]): Active | Activity (SK-OV-3): Active
